The results in this text go back to paper PMC9134258 (ACS Omega, 2022).

Structures are written as SMILES. A value given as a limit tells only on which side of the number the result lay.

Assay [1] deals with recombinant ALK kinase domain (aa 1073–1410) (Homo sapiens, UniProt Q9UM73). In words: ELISA-based in vitro kinase assay, recombinant ALK. It is filed as biochemical. To be noted: 300 μM ATP. The essentials: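 Purified recombinant ALK kinase domain (aa 1073–1410), wild type or L1196M, was incubated with test compound and Mg++-ATP, then loaded onto peptide substrate-coated wells. Reaction ran at 30 °C for 20 min. After washing, phosphopeptide was quantified with anti-phosphotyrosine antibody PY20. IC50 came from nonlinear regression of normalized data. Inhibition mode was assessed from dose–response curves at increasing ATP concentrations.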
recombinant ALK kinase domain (aa 1073–1410), sequence (Q9UM73 1073-1410): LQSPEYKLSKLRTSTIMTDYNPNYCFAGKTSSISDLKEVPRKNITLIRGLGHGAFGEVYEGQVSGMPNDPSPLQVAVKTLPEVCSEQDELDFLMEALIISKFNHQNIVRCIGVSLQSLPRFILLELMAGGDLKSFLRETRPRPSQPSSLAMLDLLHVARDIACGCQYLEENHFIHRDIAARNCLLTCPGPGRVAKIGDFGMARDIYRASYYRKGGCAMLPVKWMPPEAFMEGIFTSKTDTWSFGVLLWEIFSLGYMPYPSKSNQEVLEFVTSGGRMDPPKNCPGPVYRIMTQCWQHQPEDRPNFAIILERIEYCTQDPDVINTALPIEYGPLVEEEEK
On the technique in general: ELISA stands for enzyme-linked immunosorbent assay.

The next assay deals with Ba/F3 NPM/ALK cells. The assay is described as follows: Ba/F3 NPM/ALK cell proliferation. It is filed as cell-based. Conditions: read-out: IC50 Ba/F3 NPM/ALK. The essentials:
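Ba/F3 cells stably expressing NPM/ALK variants were made by electroporation, selected with G418 (1 mg/mL), then selected again by IL3 withdrawal. Proliferation was measured by [3H]-thymidine incorporation across a dose range of test compound. IC50 was obtained by nonlinear regression of normalized data.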

The subject of a further assay is Ba/F3-parental cells. The assay is described as follows: Parental IL3-dependent Ba/F3 cell proliferation. It is filed as cell-based. Conditions: Mus musculus, BaF3, read-out: IC50 Ba/F3-parental. The essentials: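 Cell growth was read by [3H]-thymidine incorporation across a dose range of test compound. IC50 values come from nonlinear regression curve fitting of normalized data.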

`CCCC#Cc1ccc2c(n1)[nH]c1ccccc12` [Compound 34]: the “IC50 ALK” value in assay [1] (Table 2, 2,6-substituted compounds) is “inactive”.
Consider `Clc1cnc2[nH]c3ccc(-c4ccc(N5CCOCC5)cn4)cc3c2c1` [Compound 67], for which the “IC50 ALK” value in assay [1] (Table 3, 3-chloro-6-substituted compounds) is “inactive”.
For the compound `COc1ccc(-c2ccc3[nH]c4ncc(C=Cc5ccccc5)cc4c3c2)cc1` [Compound 102], the results for the IC50 in the assay with Ba/F3 NPM/ALK cells and with Ba/F3-parental cells were 2.8 µM and > 10 µM, respectively.
